Active and inactive are the calls of the source. No cut-off for these calls is given here.
How the values were obtained:
[1] = Aggregation property of the compound in NMR buffer assessed as diameter of aggregate at 500 uM by dynamic light scattering analysis; assay type: physicochemical
In short: (§1)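 Dynamic light scattering in NMR buffer, samples filtered through 0.22 μm and centrifuged 5 min at 13 500 rpm before measurement. Autocorrelation accumulated 150 s at a 173° scattering angle, in replicates of 3–5, with water viscosity used in analysis; intensity or volume size distributions reported.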

[2] = Aggregation property of the compound in NMR buffer at 250 uM by surface plasmon resonance analysis; assay type: physicochemical
In short: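 SPR on a nonfunctionalized gold nanoparticle sensor; samples in NMR buffer with DMSO at 1.25%, injected at 33 μL/min alongside matched DMSO controls (with HSA where present, 25 μM), in duplicate. Surface regenerated only after HSA-containing injections.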

Albumin [3] = biological target: T1, Albumin (Homo sapiens, UniProt P02768); assay: Binding affinity to human serum albumin assessed as inhibition of compound aggregation at 200 to 500 uM by dynamic light scattering analysis; in short: as §1
T1 sequence (P02768 whole entry): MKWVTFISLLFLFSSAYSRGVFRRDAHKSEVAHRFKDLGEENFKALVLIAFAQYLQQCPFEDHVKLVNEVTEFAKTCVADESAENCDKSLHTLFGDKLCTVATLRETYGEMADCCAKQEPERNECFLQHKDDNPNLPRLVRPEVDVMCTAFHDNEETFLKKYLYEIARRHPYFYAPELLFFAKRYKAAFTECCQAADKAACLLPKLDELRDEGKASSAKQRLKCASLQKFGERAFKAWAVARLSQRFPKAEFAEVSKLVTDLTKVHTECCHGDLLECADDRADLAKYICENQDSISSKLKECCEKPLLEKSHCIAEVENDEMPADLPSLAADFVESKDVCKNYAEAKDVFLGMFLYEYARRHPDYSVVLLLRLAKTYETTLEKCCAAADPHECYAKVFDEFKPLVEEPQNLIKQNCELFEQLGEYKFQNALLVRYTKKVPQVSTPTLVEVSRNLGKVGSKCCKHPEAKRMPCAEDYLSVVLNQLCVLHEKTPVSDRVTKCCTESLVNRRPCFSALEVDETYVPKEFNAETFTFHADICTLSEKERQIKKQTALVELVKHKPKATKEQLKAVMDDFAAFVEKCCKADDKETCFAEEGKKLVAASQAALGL

[4] = Binding affinity to Triton-X 100 assessed as change in chemical shift at 100 uM by 1H-NMR spectra analysis
[5] = biological target: T2, Rap guanine nucleotide exchange factor 3 (Homo sapiens) (UniProt O95398); assay: Ratio of apparent Kd for binding affinity to human EPAC1 cAMP binding domain (149 to 318 residues) in presence of human serum albumin to apparent Kd for binding affinity to human EPAC1 cAMP binding domain (149 to 318 residues) in absence of human serum albumin
T2 sequence (whole entry): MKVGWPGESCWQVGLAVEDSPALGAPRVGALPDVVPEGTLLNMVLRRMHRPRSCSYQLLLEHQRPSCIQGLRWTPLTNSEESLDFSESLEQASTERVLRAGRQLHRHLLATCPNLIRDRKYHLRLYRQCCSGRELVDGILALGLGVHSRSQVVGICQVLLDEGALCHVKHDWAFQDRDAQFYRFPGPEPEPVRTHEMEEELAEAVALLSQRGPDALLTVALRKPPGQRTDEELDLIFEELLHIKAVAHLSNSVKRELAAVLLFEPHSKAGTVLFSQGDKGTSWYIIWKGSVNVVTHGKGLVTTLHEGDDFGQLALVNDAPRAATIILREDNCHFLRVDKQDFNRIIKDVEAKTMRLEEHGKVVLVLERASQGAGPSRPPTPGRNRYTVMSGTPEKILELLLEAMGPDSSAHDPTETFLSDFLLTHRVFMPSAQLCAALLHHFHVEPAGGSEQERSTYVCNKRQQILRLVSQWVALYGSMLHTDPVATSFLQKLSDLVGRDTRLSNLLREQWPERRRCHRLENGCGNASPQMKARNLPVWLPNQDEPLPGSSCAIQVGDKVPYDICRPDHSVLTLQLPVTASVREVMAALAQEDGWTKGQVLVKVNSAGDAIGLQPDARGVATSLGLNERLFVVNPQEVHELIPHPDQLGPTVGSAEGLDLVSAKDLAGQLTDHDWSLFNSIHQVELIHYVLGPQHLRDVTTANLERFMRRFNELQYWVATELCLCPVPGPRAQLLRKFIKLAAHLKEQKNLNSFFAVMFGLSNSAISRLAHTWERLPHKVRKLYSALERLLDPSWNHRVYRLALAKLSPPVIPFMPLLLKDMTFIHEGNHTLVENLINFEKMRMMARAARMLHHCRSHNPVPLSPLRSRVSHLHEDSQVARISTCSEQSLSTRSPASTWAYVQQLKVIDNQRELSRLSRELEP

[6] = biological target: T2, Rap guanine nucleotide exchange factor 3 (Homo sapiens); assay: Binding affinity to human EPAC1 cAMP binding domain (149 to 318 residues) assessed as increase in peak intensity at 100 uM in presence of human serum albumin by [15N-1H]HSQC spectroscopic analysis relative to control
[7] = Binding affinity to Triton-X 100 assessed as intra-molecular cross relaxation at 100 uM by NOESY spectra analysis
In short: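 2D NOESY and ROESY of 100 μM ESI with 0.025% Triton X-100 or 500 μM ESI with 0.05% Triton X-100; 2K × 512 complex points, 12 ppm spectral width centred at 4.7 ppm, intra- and intermolecular cross-peaks mapped.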

[8] = Aggregation property of the compound assessed as change in saturation transfer at 100 uM irradiated at 6.61 ppm by STD NMR spectra analysis; assay type: physicochemical
In short: (§2)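 STD NMR, saturation by a train of 40 Gaussian pulses of 50 ms each; selective on-resonance irradiation at the stated ppm (TX at 7.48 ppm), off-resonance at 30 ppm, interleaved and subtracted by phase cycling. 32K points, 16 ppm width centred at 4.7 ppm, 256 scans, 16 dummy scans, 0.1 s recycle delay (~15 min); 3 Hz exponential line broadening.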

[9] = biological target: T2, Rap guanine nucleotide exchange factor 3 (Homo sapiens); assay: Binding affinity to human EPAC1 cAMP binding domain (149 to 318 residues) at 400 uM in presence of 0.1% triton X-100 by [15N-1H]HSQC spectroscopic analysis
[10] = Aggregation property of the compound in NMR buffer assessed as micellar morphology at 200 uM by uranyl acetate staining-based transmission electron microscopic analysis; assay type: physicochemical
[11] = biological target: T2, Rap guanine nucleotide exchange factor 3 (Homo sapiens); assay: Binding affinity to human EPAC1 cAMP binding domain (149 to 318 residues) assessed as change in chemical shift at 50 to 250 uM using aggregate form of compound by [15N-1H]HSQC spectroscopic analysis
Albumin [12] = biological target: T1, Albumin; assay: Binding affinity to human serum albumin assessed as line broadening at 100 uM by 1D 1H NMR analysis
[13] = Aggregation property of the compound assessed as shift in peak width by 1H-NMR analysis; assay type: physicochemical
In short: (§3)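 Line widths, chemical shifts and peak intensities tracked; CAC taken as the concentration where intensities deviate from linear dependence, or, for line width, the minimal concentration that increases peak width.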

Albumin [14] = biological target: T1, Albumin; assay: Displacement of ANS from human serum albumin up to 50 uM by fluorescence assay
In short: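 Fluorescence competition: 2.5 μM HSA with 5 or 100 μM ANS, ligand added over a concentration range. Excitation 360 nm; emission read at 460 and 480 nm to check for blue shift. Signal normalized between ANS alone (minimum) and HSA:ANS (maximum).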

[15] = Aggregation property of the compound assessed as change in chemical shift by 1H-NMR analysis; assay type: physicochemical; in short: as §3
Albumin [16] = biological target: T1, Albumin; assay: Displacement of dansylated phenylalanine from human serum albumin by fluorescence assay; conditions: read-out: Kd(app)
In short: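 Competition of ligand against 100 μM dansyl-phenylalanine (binds Sudlow sites 1 and 2) bound to 2.5 μM HSA. Excitation 370 nm, emission 480 nm. Fractional saturation modelled with two sites, free HSA assumed negligible; least-squares fit with no further ESI sites, giving maximum apparent dissociation constants.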

[17] = Binding affinity to Triton-X 100 assessed as line broadening at 100 uM by 1H-NMR spectra analysis
[18] = Binding affinity to Triton-X 100 assessed as aggregate formation at 1:1 ratio of Triton-X 100 to compound by dynamic light scattering analysis; in short: as §1
[19] = Binding affinity to Triton-X 100 assessed as intra-molecular saturation transfer at 100 uM at 6.61 ppm by STD spectra analysis; in short: as §2

CC(C)(C)c1cc(C(=O)/C(C#N)=N/Nc2cccc(Cl)c2)no1
Activity [1]: 250 nm | Activity [2]: Active | inhibition (INH) (Albumin [3]): Active | Activity [4]: Active | Activity [5]: inactive | Activity [6]: 44% | Activity [7]: Active | Activity [8]: Not Active | Activity [9]: Active | Activity [10]: Active | Activity [11]: Active | Activity (Albumin [12]): Active | Activity [13]: Not Active | Activity (Albumin [14]): Active | Activity [15]: Not Active | Kd (Albumin [16]): 99 nM | Activity [17]: Active | Activity [18]: inactive | Activity [19]: Active

— ChEMBL document CHEMBL4396878, “Mechanisms of Specific versus Nonspecific Interactions of Aggregation-Prone Inhibitors and Attenuators” (J Med Chem, 2019)
